From ChEMBL document CHEMBL2331121, “Design, synthesis, and pharmacological characterization of N- and O-substituted 5,6,7,8-tetrahydro-4H-isoxazolo[4,5-d]azepin-3-ol analogues: novel 5-HT(2A)/5-HT(2C) receptor agonists with pro-cognitive properties” (J Med Chem, 2013) come the findings set out here.

Experiment [1] has as its target T1, 5-hydroxytryptamine receptor 2C (Homo sapiens) (UniProt P28335).
T1 sequence (whole entry): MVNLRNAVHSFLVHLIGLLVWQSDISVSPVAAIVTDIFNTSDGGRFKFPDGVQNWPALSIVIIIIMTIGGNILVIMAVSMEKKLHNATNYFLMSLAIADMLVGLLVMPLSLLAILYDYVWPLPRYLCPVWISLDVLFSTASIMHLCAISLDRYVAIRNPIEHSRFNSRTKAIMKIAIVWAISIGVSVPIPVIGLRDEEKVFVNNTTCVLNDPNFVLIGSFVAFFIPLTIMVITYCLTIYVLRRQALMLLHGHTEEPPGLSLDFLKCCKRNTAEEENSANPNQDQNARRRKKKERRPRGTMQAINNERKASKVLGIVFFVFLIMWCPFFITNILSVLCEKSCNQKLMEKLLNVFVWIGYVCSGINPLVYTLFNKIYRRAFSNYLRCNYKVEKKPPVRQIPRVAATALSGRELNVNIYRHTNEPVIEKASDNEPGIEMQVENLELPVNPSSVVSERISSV
The experiment in a line: Ratio of EC50 for human 5HT2C receptor by calcium fiux-based fluorescence assay to […] accumulation-based TR-FRET assay. Format: functional.

Experiment [2] relates to Mus musculus. In words: Procognitive effect in C57BI/6J mouse assessed as time spent in familiar arm at 0.43 mg/kg, po administered 30 mins prior to acquisition trial measured after 24 hrs in presence of SB242084. Format: functional. An outline of the steps:
(§1)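 Male C57Bl/6J mice aged 8 weeks, two-trial place recognition Y-maze. 3 min acquisition with two arms open; 24 h ITI; 3 min retention with all three arms open. Drug given po 30 min before acquisition, vehicle 10% HP-βCD. SB242084 2.1 mg/kg co-administered where stated; doses as free base. Readouts are % distance, arm entries and time in each arm. Familiar arms pooled; one-way ANOVA.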

For experiment [3], the target named is T2, 5-hydroxytryptamine receptor 2A (Homo sapiens, UniProt P28223). In words: Agonist activity at human 5HT2A receptor expressed in HEK293 cells assessed as accumulation of IP1 incubated for 1 hr at 37 degC followed by 15 mins at RT by TR-FRET assay relative to 5HT. Format: functional, cell-based. An outline of the steps:
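Polyclonal HEK293 lines stably expressing human 5-HT2A (variant 1) or 5-HT2C (INI isoform), detached and suspended at 1 × 10⁷ cells/mL in HBSS with 20 mM HEPES, 1 mM CaCl₂, 1 mM MgCl₂, pH 7.4. Ligands in buffer with 40 mM LiCl. Incubated 1 h at 37 °C, then 15 min RT. IP1 read by HTRF 665/615 ratio. Triplicate, at least four times.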

For experiment [4], the system named is Mus musculus. In words: Procognitive effect in C57Bl/6J mouse assessed as time spent in novel arm at 0.43 mg/kg, po administered 30 mins prior to acquisition trial measured after 24 hrs in presence of SB242084. Format: functional. An outline of the steps:
as §1

Experiment [5] has as its system Mus musculus. The experiment in a line: Procognitive effect in C57Bl/6J mouse assessed as time spent in familiar arm at 0.43 mg/kg, po administered 30 mins prior to acquisition trial measured after 24 hrs by Y-maze test. Format: functional. An outline of the steps:
as §1

The test system of experiment [6] is Mus musculus. The experiment in a line: Procognitive effect in C57Bl/6J mouse assessed as number of novel arm entry at 0.43 mg/kg, po administered 30 mins prior to acquisition trial measured after 24 hrs in presence of SB242084. Format: functional. The procedure, abridged:
as §1

The target of experiment [7] is T2, 5-hydroxytryptamine receptor 2A. The experiment in a line: biochemical. Format: cell-based, tsA201. As to conditions: read-out: Ki.
In experiment [8] the target is T3, 5-hydroxytryptamine receptor 2C (Rattus norvegicus) (UniProt P08909).
T3 sequence (whole entry): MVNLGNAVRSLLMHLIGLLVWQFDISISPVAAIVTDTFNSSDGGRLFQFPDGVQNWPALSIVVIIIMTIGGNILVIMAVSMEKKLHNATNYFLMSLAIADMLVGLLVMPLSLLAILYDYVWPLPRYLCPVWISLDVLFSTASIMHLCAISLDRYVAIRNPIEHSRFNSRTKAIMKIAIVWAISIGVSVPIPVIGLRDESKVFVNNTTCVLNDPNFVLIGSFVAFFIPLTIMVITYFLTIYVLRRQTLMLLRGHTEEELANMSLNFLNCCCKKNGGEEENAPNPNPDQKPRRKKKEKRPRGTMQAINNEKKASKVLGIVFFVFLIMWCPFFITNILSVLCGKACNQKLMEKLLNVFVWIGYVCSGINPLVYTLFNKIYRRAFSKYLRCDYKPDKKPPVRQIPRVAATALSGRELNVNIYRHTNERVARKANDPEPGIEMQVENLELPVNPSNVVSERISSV
The experiment in a line: Displacement of [125I]-N-(p-I-Bn)-THAZ from 5HT2C receptor in Sprague-Dawley rat cortical membrane at 100 uM after 40 mins by autoradiography.

For experiment [9], the target named is T3, 5-hydroxytryptamine receptor 2C (Rattus norvegicus). The experiment in a line: Displacement of [125I]-N-(p-I-Bn)-THAZ from 5HT2C receptor in rat cerebellum membrane after 1 hr by scintillation counting analysis. Format: cell membranes.
The target is the same in experiment [10]. In words: Displacement of [125I]-N-(p-I-Bn)-THAZ from 5HT2C receptor in Sprague-Dawley rat midbrain membrane at 100 uM after 40 mins by autoradiography. Format: tissue-based.
For experiment [11], the system named is Mus musculus. In words: Procognitive effect in C57Bl/6J mouse assessed as distance traveled in the familiar arm at 0.43 mg/kg, po administered 30 mins prior to acquisition trial measured after 24 hrs in presence of SB242084 (reference value: 31.5 +/- 2.9%). Format: functional. The procedure, abridged: as §1
Experiment [12] relates to Mus musculus. The experiment in a line: Procognitive effect in C57Bl/6J mouse assessed as number of familiar arm entry at 0.43 mg/kg, po administered 30 mins prior to acquisition trial measured after 24 hrs by Y-maze test. Format: functional. An outline of the steps: as §1
In experiment [13] the target is T3, 5-hydroxytryptamine receptor 2C (Rattus norvegicus). The experiment in a line: Displacement of [125I]-N-(p-I-Bn)-THAZ from 5HT2C receptor in rat hippocampal membrane after 1 hr by scintillation counting analysis. Format: cell membranes. As to conditions: Hippocampus.
The target of experiment [14] is T1, 5-hydroxytryptamine receptor 2C (Homo sapiens). In words: Agonist activity at human 5HT2C receptor expressed in HEK293 cells assessed as induction of intracellular calcium release by fluorescence assay relative to 5HT. Format: functional, cell-based. The procedure, abridged: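 Stable polyclonal 5-HT2A or 5-HT2C HEK293 cells seeded on poly-D-lysine plates (6 × 10⁴ cells/well). Next day loaded with Fluo-4/AM for 1 h at 37 °C in HBSS/20 mM HEPES/1 mM CaCl₂/1 mM MgCl₂/2.5 mM probenecid, pH 7.4. Fluorescence (485 ex/525 em) recorded before and up to 90 s after agonist. Response relative to 5-HT on the same plate. Duplicate, at least three times.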

Experiment [15] addresses T3, 5-hydroxytryptamine receptor 2C (Rattus norvegicus). The experiment in a line: Displacement of [125I]-N-(p-I-Bn)-THAZ from 5HT2C in Sprague-Dawley rat hippocampal membrane at 100 uM after 40 mins by autoradiography. Format: tissue-based. As to conditions: Hippocampus.
The subject of experiment [16] is Mus musculus. In words: Procognitive effect in C57Bl/6J mouse assessed as distance traveled in the novel arm at 0.43 mg/kg, po administered 30 mins prior to acquisition trial measured after 24 hrs in presence of SB242084 (reference value: 37 +/-5.8%). Format: functional. The procedure, abridged:
as §1

The source made the active and inactive calls. The rule behind the calls is not given here.
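For Ki in this document: radioligand displacement of [3H]ketanserin on membranes of tsA201 cells expressing the receptor, incubated 1 hr, bound radioactivity read by scintillation counting.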

T2 sequence (P28223 whole entry, canonical isoform): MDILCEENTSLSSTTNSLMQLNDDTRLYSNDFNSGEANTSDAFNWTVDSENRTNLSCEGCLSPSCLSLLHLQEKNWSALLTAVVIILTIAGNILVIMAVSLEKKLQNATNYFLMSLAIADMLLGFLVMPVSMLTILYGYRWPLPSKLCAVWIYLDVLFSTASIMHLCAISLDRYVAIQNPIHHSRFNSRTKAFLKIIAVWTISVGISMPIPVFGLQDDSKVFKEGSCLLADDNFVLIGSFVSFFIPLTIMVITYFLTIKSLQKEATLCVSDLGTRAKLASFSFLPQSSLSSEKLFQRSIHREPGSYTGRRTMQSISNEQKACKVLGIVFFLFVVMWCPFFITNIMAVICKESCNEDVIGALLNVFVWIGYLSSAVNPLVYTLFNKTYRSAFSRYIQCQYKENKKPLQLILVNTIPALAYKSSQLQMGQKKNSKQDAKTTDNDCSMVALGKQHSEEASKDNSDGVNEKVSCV

Regarding `O=c1c2c(on1Cc1ccccc1)CCNCC2`, the Ratio EC50 in [1] was found to be 2. For the same molecule, the Activity with Mus musculus [2] is reported as 31.7%; in the experiment with Mus musculus [4] it was 36.6%; in the experiment with Mus musculus [5], 30.6%; in the experiment with Mus musculus [6], 32.8%; with Mus musculus [11], 32.6%; in the experiment on Mus musculus [12], 30.8%. The Activity in the experiment on Mus musculus [16] was 34.7%. For the same molecule, the maximal effect (Emax) was determined as 95% in experiment [3] and 90% in experiment [14]. The Ki in [7] turned out to be 8.8 µM. For the same molecule, the result in experiment [8] and in [10] was Active. For the same molecule, the result in experiment [9], in experiment [13] and in experiment [15] was inactive.
